What follows are compounds tested on HEK293 (assay: Inhibitory activity against sphingosine kinase expressed in HEK293 cells at 10 uM). Settings: Homo sapiens.
Assay type: cell-based
In short: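 Sphingosine kinase from cytosolic fractions of HEK 293 cells transfected to overexpress the enzyme (0.125 μg). Substrate D-erythro-sphingosine 10 μM in Triton X-100 (0.25% final), with [³²P]ATP (10 μCi, 1 mM) and MgCl₂ 10 mM. Analogues tested at 10 μM. After 10 min at 37 °C, sphingosine-1-phosphate formation measured. Activity given as % of vehicle-only control; means ± S.D.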

**Q.** For `N[C@@H](CO)[C@@H](O)CCc1ccccc1`, which inhibition is on record?
**A.** 72%

**Q.** `CCCCCCCCCCCCC/C=C/[C@@H](O)[C@H](CO)N(C)C` was tested. Which inhibition did it give?
**A.** 47%

**Q.** How did the inhibition turn out when `N[C@@H](CO)[C@H](O)/C=C/c1ccccc1` was run?
**A.** 77%

**Q.** `N[C@@H](CO)[C@@H](F)CCc1ccccc1` was tested. Which inhibition did it give?
**A.** 62%

**Q.** How did the inhibition turn out when `CCCCCCCC(F)/C=C/[C@@H](N)CO` (stereo partly drawn) was run?
**A.** 80%

**Q.** How did the inhibition turn out when `CCCCCCCCC[C@H](O)[C@@H](N)CO` was run?
**A.** 50%

**Q.** Which inhibition does the source give for `CCCCCCC/C=C/[C@H](F)[C@@H](N)CO` here?
**A.** 82%

**Q.** `CCCCCCCCC[C@@H](O)[C@@H](N)CO` was tested. Which inhibition did it give?
**A.** 48%

**Q.** `N[C@@H](CO)[C@H](O)CCc1ccccc1` was tested. Which inhibition did it give?
**A.** 59%

**Q.** For `CCCCCCC/C=C/[C@@H](O)[C@@H](N)CO`, which inhibition is on record?
**A.** 69%

**Q.** How did the inhibition turn out when `N[C@@H](CO)[C@@H](O)/C=C/c1ccccc1` was run?
**A.** 79%

**Q.** With `CCCCCCCCC[C@H](F)[C@@H](N)CO` as the compound, how does the inhibition read?
**A.** 68%

**Q.** How did the inhibition turn out when `CCCCCCC/C=C/[C@H](O)[C@@H](N)CO` was run?
**A.** 70%
